Laboratory results as given in ChEMBL document CHEMBL5705905, “Pharmacological targeting of kinases MST1 and MST2 augments tissue repair and regeneration” (Sci Transl Med, 2016).
Active and inactive are the calls of the source. The calls are words filed in the database; no cut-off is given here.

How the values were obtained:
[1] = target: Serine/threonine-protein kinase haspin (Homo sapiens) (UniProt Q8TF76); experiment: Inhibition of HASPIN (unknown origin) assessed as remaining activity at 1 uM by Kinome scan method relative to control
[2] = tested on: Mus musculus; experiment: Protection against human hepatocyte transplanted FRG mouse assessed as Fah-deficient hepatocyte survival at 1 mg/kg, ip administrated once a daily for 28 days by H&E staining based immunohistochemical analysis; format: functional, organism-based; conditions: Liver, time 28.0 day
[3] = target: Tyrosine-protein kinase ABL1 (Homo sapiens, UniProt P00519, Q252H); experiment: Inhibition of phosphorylated ABL1 Q252H mutant (unknown origin) in presence of ATP by enzymatic assay
[4] = target: Dual specificity protein kinase CLK4 (Homo sapiens) (UniProt Q9HAZ1); experiment: Inhibition of CLK4 (unknown origin) assessed as remaining activity at 1 uM by Kinome scan method relative to control
Chain of Dual specificity protein kinase CLK4 (Homo sapiens) (Q9HAZ1 whole entry, looked up): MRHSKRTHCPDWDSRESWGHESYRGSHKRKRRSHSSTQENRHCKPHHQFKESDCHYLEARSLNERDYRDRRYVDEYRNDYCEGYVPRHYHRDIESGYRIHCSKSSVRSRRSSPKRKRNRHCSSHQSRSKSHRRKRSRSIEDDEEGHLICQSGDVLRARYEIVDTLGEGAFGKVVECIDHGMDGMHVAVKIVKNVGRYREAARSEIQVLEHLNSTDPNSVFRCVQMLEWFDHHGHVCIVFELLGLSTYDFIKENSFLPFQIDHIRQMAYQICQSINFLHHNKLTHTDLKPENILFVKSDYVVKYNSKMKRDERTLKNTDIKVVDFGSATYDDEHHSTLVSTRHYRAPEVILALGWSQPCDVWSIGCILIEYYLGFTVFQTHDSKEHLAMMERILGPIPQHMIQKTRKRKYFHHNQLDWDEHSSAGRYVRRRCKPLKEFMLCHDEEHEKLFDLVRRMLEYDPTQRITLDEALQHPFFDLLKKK
Procedure, shortened: (§1)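 Active-site-dependent competition-binding profiling (KINOMEscan) at 1 μM against a 468-kinase panel; compound supplied from a 10 mM DMSO stock. Read-out is ctrl% = (test signal − positive control signal)/(negative control signal − positive control signal) × 100. DMSO is the negative control (100%) and a control compound the positive control (0%). Lower ctrl% means tighter binding.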

[5] = tested on: Receptor-type tyrosine-protein kinase FLT3 (Homo sapiens), P36888 [R834Q]; experiment: Inhibition of FLT3 R834Q mutant (unknown origin) assessed as remaining activity at 1 uM by Kinome scan method relative to control
[6] = target: Cyclin-dependent kinase 15 (Homo sapiens) (UniProt Q96Q40); experiment: Inhibition of PFTAIRE2 (unknown origin) assessed as remaining activity at 1 uM by Kinome scan method relative to control
Chain of Cyclin-dependent kinase 15 (Homo sapiens) (Q96Q40 whole entry): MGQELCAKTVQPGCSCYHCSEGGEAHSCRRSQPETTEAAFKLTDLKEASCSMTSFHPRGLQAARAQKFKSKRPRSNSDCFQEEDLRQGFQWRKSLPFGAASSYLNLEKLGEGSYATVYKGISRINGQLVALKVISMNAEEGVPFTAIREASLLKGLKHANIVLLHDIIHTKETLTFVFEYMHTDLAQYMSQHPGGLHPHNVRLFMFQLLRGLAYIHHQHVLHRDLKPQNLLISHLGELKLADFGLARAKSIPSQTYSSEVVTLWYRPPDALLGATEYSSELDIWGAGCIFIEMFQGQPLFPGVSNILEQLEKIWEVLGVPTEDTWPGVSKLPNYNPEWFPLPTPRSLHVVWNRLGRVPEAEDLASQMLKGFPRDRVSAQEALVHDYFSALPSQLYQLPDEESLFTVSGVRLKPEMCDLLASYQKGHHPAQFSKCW

[7] = target: Serine/threonine-protein kinase 33 (Homo sapiens) (UniProt Q9BYT3); experiment: Inhibition of STK33 (unknown origin) assessed as remaining activity at 1 uM by Kinome scan method relative to control
[8] = target: Calcium/calmodulin-dependent protein kinase type II subunit gamma (Homo sapiens) (UniProt Q13555); experiment: Inhibition of CAMK2G (unknown origin) assessed as remaining activity at 1 uM by Kinome scan method relative to control; procedure, shortened: as §1
Chain of Calcium/calmodulin-dependent protein kinase type II subunit gamma (Homo sapiens) (Q13555 whole entry): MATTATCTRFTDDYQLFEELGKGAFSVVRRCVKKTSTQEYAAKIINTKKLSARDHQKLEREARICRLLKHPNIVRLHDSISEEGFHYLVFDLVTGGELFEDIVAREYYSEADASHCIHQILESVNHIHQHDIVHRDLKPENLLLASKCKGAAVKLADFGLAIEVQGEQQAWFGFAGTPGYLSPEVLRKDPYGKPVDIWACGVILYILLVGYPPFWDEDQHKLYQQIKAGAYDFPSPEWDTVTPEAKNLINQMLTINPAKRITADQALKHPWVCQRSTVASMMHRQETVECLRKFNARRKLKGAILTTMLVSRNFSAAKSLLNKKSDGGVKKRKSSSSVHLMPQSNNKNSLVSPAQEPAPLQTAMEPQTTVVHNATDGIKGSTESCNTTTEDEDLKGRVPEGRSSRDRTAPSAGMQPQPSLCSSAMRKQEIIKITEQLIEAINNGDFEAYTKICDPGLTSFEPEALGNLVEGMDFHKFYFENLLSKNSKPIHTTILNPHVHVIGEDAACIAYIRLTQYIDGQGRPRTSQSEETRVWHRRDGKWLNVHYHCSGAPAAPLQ

[9] = Apparent volume of distribution in male Sprague-Dawley rat at 5 mg/kg, iv measured for 24 hrs by LC-MS/MS analysis; format: ADME, organism-based; conditions: in vivo, read-out: Vz
Procedure, shortened: (§2)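 Sprague-Dawley rats, single intravenous or oral dose. Parameters (half-life, AUC, bioavailability) reported in a supplementary table.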

[10] = target: Receptor-interacting serine/threonine-protein kinase 1 (Homo sapiens) (UniProt Q13546); experiment: Inhibition of RIPK1 (unknown origin) assessed as remaining activity at 1 uM by Kinome scan method relative to control
[11] = target: Rho-associated protein kinase 1 (Homo sapiens) (UniProt Q13464); experiment: Inhibition of ROCK1 (unknown origin) assessed as remaining activity at 1 uM by Kinome scan method relative to control
Procedure, shortened: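 KINOMEscan active-site competition binding assay at 1 μM against 468 kinases. Ctrl% = (test − positive control)/(negative control DMSO − positive control) × 100; lower values mean tighter binding.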

[12] = Half life in male Sprague-Dawley rat at 10 mg/kg, po measured for 24 hrs by LC-MS/MS analysis; format: ADME, organism-based; conditions: in vivo; procedure, shortened: as §2
[13] = tested on: Fibroblast growth factor receptor 3 (Homo sapiens), P22607 [G697C]; experiment: Inhibition of FGFR3 G697C mutant (unknown origin) assessed as remaining activity at 1 uM by Kinome scan method relative to control
[14] = Acute toxicity in wild-type mouse assessed as ratio of liver weight to body weight at 1 mg/kg,ip administrated twice daily for 6 days; format: organism-based; conditions: in vivo, 144 h, time 6 day
Procedure, shortened: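 Wild-type mice underwent two-thirds partial hepatectomy with vehicle or 1 mg/kg i.p. twice per day, starting with a dose before surgery. Liver/body weight ratio was followed over postoperative days, n = 5; means ± SD.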

[15] = target: Serine/threonine-protein kinase 17B (Homo sapiens) (UniProt O94768); experiment: Inhibition of DRAK2 (unknown origin) assessed as remaining activity at 1 uM by Kinome scan method relative to control
Chain of Serine/threonine-protein kinase 17B (Homo sapiens) (O94768 whole entry): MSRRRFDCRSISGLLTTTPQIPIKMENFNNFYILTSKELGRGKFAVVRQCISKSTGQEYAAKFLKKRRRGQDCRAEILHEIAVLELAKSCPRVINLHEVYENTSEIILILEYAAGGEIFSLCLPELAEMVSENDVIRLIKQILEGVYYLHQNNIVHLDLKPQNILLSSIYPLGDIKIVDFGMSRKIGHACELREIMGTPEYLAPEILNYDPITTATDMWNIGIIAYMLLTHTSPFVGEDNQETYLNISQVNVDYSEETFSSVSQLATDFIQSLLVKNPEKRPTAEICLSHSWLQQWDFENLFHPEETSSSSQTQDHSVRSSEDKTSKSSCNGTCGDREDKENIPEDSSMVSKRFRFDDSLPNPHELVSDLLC

[16] = target: Serine/threonine-protein kinase NLK (Homo sapiens) (UniProt Q9UBE8); experiment: Inhibition of NLK (unknown origin) assessed as remaining activity at 1 uM by Kinome scan method relative to control
Chain of Serine/threonine-protein kinase NLK (Homo sapiens) (Q9UBE8 whole entry): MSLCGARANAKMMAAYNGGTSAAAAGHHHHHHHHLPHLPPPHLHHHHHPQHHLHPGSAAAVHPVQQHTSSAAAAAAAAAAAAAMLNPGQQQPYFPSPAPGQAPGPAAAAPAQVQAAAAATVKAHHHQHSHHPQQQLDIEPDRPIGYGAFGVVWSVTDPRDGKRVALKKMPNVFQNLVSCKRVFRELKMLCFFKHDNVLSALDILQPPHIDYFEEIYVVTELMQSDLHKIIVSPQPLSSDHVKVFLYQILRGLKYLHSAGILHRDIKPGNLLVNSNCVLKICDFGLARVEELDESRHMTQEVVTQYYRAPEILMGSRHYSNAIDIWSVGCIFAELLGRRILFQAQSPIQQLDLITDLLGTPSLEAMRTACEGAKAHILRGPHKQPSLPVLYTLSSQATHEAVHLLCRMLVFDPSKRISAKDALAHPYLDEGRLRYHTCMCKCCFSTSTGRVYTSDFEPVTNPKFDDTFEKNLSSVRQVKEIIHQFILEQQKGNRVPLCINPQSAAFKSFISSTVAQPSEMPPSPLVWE

[17] = target: RAC-gamma serine/threonine-protein kinase (Homo sapiens) (UniProt Q9Y243); experiment: Inhibition of AKT3 (unknown origin) assessed as remaining activity at 1 uM by Kinome scan method relative to control
Chain of RAC-gamma serine/threonine-protein kinase (Homo sapiens) (Q9Y243 whole entry): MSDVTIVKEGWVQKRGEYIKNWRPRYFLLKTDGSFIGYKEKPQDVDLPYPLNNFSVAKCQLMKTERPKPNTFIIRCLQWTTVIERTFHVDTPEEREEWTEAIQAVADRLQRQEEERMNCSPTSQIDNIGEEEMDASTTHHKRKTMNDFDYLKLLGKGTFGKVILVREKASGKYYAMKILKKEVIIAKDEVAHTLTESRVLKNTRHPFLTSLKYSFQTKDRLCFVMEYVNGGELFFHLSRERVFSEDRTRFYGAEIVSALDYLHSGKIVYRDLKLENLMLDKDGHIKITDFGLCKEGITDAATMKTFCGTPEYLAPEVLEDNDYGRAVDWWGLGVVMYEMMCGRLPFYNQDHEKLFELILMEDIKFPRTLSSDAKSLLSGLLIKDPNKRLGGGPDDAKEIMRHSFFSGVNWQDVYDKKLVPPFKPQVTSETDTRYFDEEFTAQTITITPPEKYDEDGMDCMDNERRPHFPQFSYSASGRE
Procedure, shortened: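 Active-site-dependent competition-binding (KINOMEscan) panel of 468 kinases, test compound at 1 μM (from a 10 mM DMSO stock). Read-out is ctrl% = (test signal − positive control signal)/(negative control signal − positive control signal) × 100. DMSO is the negative control (100%) and a control compound is the positive control (0%). Lower ctrl% means tighter binding.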

[18] = target: Calcium/calmodulin-dependent protein kinase type 1G (Homo sapiens) (UniProt Q96NX5); experiment: Inhibition of CAMK1G (unknown origin) assessed as remaining activity at 1 uM by Kinome scan method relative to control; procedure, shortened: as §1
Chain of Calcium/calmodulin-dependent protein kinase type 1G (Homo sapiens) (Q96NX5 whole entry): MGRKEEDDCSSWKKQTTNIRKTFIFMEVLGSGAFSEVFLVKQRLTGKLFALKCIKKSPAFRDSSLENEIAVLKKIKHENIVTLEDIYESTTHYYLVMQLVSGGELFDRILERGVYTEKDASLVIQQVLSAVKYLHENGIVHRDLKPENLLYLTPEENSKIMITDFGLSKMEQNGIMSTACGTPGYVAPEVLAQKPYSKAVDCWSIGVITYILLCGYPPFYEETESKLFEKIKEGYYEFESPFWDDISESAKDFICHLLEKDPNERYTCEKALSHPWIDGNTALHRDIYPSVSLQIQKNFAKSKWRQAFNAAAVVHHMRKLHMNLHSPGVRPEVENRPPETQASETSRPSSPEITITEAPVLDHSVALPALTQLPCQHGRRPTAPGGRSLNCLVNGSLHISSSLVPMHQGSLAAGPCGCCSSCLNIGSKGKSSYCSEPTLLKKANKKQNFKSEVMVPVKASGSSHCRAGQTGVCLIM

[19] = target: Serine/threonine-protein kinase Nek4 (Homo sapiens) (UniProt P51957); experiment: Inhibition of NEK4 (unknown origin) assessed as remaining activity at 1 uM by Kinome scan method relative to control
Chain of Serine/threonine-protein kinase Nek4 (Homo sapiens) (P51957 whole entry, looked up): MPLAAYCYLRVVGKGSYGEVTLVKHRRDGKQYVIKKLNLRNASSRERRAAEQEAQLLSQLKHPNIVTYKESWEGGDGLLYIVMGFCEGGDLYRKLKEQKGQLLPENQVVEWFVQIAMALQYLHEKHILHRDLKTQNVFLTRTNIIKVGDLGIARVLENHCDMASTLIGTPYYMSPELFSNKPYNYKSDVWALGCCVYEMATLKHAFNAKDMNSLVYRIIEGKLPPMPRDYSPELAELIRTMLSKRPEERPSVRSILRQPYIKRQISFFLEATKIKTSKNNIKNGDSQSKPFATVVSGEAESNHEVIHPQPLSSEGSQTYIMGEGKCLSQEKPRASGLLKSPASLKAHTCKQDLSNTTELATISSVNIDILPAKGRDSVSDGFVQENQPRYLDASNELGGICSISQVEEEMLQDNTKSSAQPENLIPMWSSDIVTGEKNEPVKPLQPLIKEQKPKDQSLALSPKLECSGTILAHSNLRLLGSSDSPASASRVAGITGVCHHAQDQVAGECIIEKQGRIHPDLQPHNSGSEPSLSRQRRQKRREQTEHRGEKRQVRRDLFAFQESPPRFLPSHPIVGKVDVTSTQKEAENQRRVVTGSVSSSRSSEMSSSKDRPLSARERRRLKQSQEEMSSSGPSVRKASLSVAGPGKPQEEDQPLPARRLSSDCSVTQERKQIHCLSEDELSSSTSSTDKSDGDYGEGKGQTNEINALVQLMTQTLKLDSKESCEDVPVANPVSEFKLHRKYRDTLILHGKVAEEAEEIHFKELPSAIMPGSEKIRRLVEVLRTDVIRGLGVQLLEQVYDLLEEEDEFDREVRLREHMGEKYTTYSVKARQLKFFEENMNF

[20] = target: Serine/threonine-protein kinase 24 (Homo sapiens, UniProt Q9Y6E0); experiment: Inhibition of MST3 (unknown origin) in presence of ATP by enzymatic assay
Chain of Serine/threonine-protein kinase 24 (Q9Y6E0 whole entry): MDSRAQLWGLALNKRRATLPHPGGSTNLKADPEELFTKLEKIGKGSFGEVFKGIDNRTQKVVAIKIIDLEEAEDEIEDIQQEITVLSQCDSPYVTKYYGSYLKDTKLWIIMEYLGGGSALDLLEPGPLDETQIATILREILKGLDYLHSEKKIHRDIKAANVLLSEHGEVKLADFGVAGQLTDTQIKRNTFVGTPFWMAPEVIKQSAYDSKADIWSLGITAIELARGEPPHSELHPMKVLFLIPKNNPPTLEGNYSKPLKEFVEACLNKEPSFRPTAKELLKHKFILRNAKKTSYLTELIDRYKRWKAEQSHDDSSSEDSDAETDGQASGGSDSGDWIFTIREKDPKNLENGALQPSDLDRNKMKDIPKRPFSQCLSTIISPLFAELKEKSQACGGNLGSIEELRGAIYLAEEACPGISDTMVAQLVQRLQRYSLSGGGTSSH

[21] = target: Mitogen-activated protein kinase kinase kinase 3 (Homo sapiens) (UniProt Q99759); experiment: Inhibition of MAP3K3 (unknown origin) assessed as remaining activity at 1 uM by Kinome scan method relative to control
[22] = target: T1, Serine/threonine-protein kinase 4 (Homo sapiens, UniProt Q13043); experiment: Inhibition of recombinant His-tagged full-length MST1 (unknown origin) expressing in Escherichia coli assessed as MOB1a phosphorylation level incubated for 30 min in the presence of 10 uM ATP by immunoblot analysis
T1 sequence (Q13043 whole entry): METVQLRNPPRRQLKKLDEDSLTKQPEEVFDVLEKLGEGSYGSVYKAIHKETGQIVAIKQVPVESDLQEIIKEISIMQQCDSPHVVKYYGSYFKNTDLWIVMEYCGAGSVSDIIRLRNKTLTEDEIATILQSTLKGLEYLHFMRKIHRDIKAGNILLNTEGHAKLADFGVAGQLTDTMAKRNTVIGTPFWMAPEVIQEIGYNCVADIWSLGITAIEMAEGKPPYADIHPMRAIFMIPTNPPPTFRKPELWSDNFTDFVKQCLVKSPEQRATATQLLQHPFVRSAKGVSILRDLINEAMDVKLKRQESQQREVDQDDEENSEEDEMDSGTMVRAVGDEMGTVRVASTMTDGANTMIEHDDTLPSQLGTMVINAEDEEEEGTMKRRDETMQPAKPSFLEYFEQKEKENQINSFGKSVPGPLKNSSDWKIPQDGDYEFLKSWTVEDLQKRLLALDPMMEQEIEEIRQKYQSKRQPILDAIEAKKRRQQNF

CN1C(=O)c2sccc2N(C)c2nc(Nc3ccc(S(N)(=O)=O)cc3)ncc21
Activity [1]: 96% | Activity [2]: inactive | IC50 [3]: 11.6 nM | Activity [4]: 100% | Activity [5]: 91% | Activity [6]: 99% | Activity [7]: 97% | Activity [8]: 100% | Vd [9]: 7.1 L/kg | Activity [10]: 100% | Activity [11]: 89% | half-life [12]: 5.18 h | Activity [13]: 95% | Activity [14]: Non-Toxic | Activity [15]: 90% | Activity [16]: 85% | Activity [17]: 98% | Activity [18]: 100% | Activity [19]: 94% | IC50 [20]: 44.8 nM | Activity [21]: 2% | IC50 [22]: 164 nM
